Measured values: paper PMC7114172 (ACS Omega, 2020)
Bridge positions count the residues as written; N and C are the ends. Square brackets hold non-standard residues; d marks the D form. Ends that are not written are not given here. Peptide text beside a SMILES is read from it. * marks the point of attachment. Myristoyl = CCCCCCCCCCCCCC(=O)*; Phe(ol) = N[C@H](CO)Cc1ccccc1; Aib = CC(C)(N)C(=O)O; NHCH2CH2OH = OCCN*; For = O=C*

Key:
S. aureus (ATCC 8530) = conditions: concentration at which no viable colonies are formed; 10 mM phosphate buffer pH 7.4; cited from earlier work
[1] = system: E. coli K-12 strain MG1655 (CGSC-7740); conditions: concentration at which no viable colonies are formed; 10 mM phosphate buffer pH 7.4; cited from earlier work
LPS E. coli K-235 = assay: LPS binding, dansyl cadaverine; design: species or system Escherichia coli; conditions: LPS E. coli K-235 280 μg/mL, DC 12 μM, 10 mM phosphate buffer pH 7.4, 25 °C
How it was run: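 Test peptide was added in small successive aliquots to a preformed DC:LPS complex. […] Excitation was at 340 nm and emission scanned 420–600 nm (slits 2.5/5 nm). Probe occupancy was calculated as (F−F0)/(Fmax−F0), where F0 is DC alone, Fmax is DC at maximum LPS, and F is DC–LPS at each peptide concentration. A positive-control peptide was run first.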

| Molecule | MBC, S. aureus (S. aureus (ATCC 8530)) [µM] | MBC, E. coli [1] [µM] | Relative binding affinity to LPS (DC displacement) (LPS E. coli K-235) |
| --- | --- | --- | --- |
| Myristoyl-ACPIFTKIQGTYRGKAKCK (disulfide 2-18 (inferred)) [MPhd1] | 5 | 5 | more affinity as compared to Phd2-3 and MPhd2-3 |
| ACPIFTKIQGTYRGKAKCK (disulfide 2-18 (inferred)) [Phd1] | 20 | 19 | more affinity as compared to Phd2-3 and MPhd2-3 |
| CC(C)C[C@@H](NC(=O)[C@H](C)NC(=O)CNC(=O)[C@@H](NC=O)C(C)C)C(=O)N[C@@H](C)C(=O)N[C@@H](C(=O)N[C@H](C(=O)N[C@@H](C(=O)N[C@@H](Cc1c[nH]c2ccccc12)C(=O)N[C@H](CC(C)C)C(=O)N[C@@H](Cc1c[nH]c2ccccc12)C(=O)N[C@H](CC(C)C)C(=O)N[C@@H](Cc1c[nH]c2ccccc12)C(=O)N[C@H](CC(C)C)C(=O)N[C@@H](Cc1c[nH]c2ccccc12)C(=O)NCCO)C(C)C)C(C)C)C(C)C [gramicidin A] (For-VGA[dL]A[dV]V[dV]W[dL]W[dL]W[dL]W-NHCH2CH2OH; N-terminus and C-terminus assumed) |  |  | weak affinity as compared to polymyxin B |
| Myristoyl-SCLPKEEQIGKSTRGRKCRRKK (disulfide 2-18 (inferred)) [MPhd3] | 4 | 4 |  |
| Myristoyl-FCPRRYKQIGTGLPGTKCK (disulfide 2-18 (inferred)) [MPhd2] | 5 | 6 |  |
| cyclized isooctanoyl BTBB(BF^dLBBT) (lariat or depsi) [polymyxin B] |  |  | strong binding compared to HBD2-3 as well as LL37 and melittin |
| CC(=O)NC(C)(C)C(=O)N1CCC[C@H]1C(=O)NC(C)(C)C(=O)N[C@@H](C)C(=O)NC(C)(C)C(=O)N[C@@H](C)C(=O)N[C@@H](CCC(N)=O)C(=O)NC(C)(C)C(=O)N[C@H](C(=O)NC(C)(C)C(=O)NCC(=O)N[C@@H](CC(C)C)C(=O)NC(C)(C)C(=O)N1CCC[C@H]1C(=O)N[C@H](C(=O)NC(C)(C)C(=O)NC(C)(C)C(=O)N[C@@H](CCC(=O)O)C(=O)N[C@@H](CCC(N)=O)C(=O)N[C@H](CO)Cc1ccccc1)C(C)C)C(C)C [alamethicin] (Ac-[Aib]P[Aib]A[Aib]AQ[Aib]V[Aib]GL[Aib]PV[Aib][Aib]EQ[Phe(ol)]; N-terminus assumed) |  |  | weak affinity as compared to polymyxin B |
